# Measured values gathered from unrelated publications.
# Each line is one published result; the experiments were not run side by side.
# TYK2: Non-receptor tyrosine-protein kinase TYK2 (TYK2, Homo sapiens, UniProt P29597)
# TYK2 JH2: Non-receptor tyrosine-protein kinase TYK2, JH2 (TYK2, Homo sapiens, UniProt P29597)
SMILES,target,test,conditions,quantity,value
CC(C)(C)c1cc(C=C(C#N)C#N)cc(Br)c1O,TYK2,"enzyme activity, inhibitor",0.5 µM,remaining activity,61.3%
COc1ncccc1-c1cnn2ccc(N3CCN(C(=O)OC(C)C)CC3)nc12,TYK2,"binding, competition with immobilised ligand",1 µM,remaining binding,76%
O=c1[nH]c2ccccc2n1C1CCN(Cc2ccc(-c3[nH]c4cc5ncnc5cc4nc3-c3ccccc3)cc2)CC1,TYK2,cell-free assay,0.5 µM,remaining signal,101%
Nc1ncc(-c2nc(N3CCOCC3)nc(N3CCOCC3)n2)c(C(F)F)n1,TYK2 JH2,"binding, competition with immobilised ligand",10 µM,remaining binding,15%
N#CC1(c2ccccn2)CCN(Cc2cc(C(=O)O)c(=O)n3ccccc23)CC1,TYK2 JH2,"cell-free assay, competition with immobilised ligand",1 µM,remaining binding,93%
Cn1cc(-c2cc(F)cc(N3CCn4c(cc5c4CCCC5)C3=O)c2CO)cc(Nc2ccc(N3CCN(C4COC4)CC3)cn2)c1=O,TYK2,"enzyme activity, inhibitor",0.1 µM,inhibition,1%
Cc1nn(C)cc1-c1nc2c(N3CCN(Cc4ccc(Cl)cc4)CC3)c(Cl)cnc2[nH]1,TYK2 JH2,"binding, competition with immobilised ligand",1 µM,remaining binding,100%
Cn1cncc1[C@@](O)(COc1ccc(C#N)cc1-c1ccc(OC(F)(F)F)cc1)c1ccc(C#N)cc1,TYK2 JH2,"cell-free assay, competition with immobilised ligand",1 µM,remaining binding,100%
Cn1cc(-c2cccc(N3CCc4c(sc5c4CC(C)(C)C5)C3=O)c2CO)cc(Nc2ccncn2)c1=O,TYK2,"enzyme activity, inhibitor",1 µM,inhibition,3%
